The record followed here is ChEMBL document CHEMBL5331127, “Discovery of ARD-2051 as a Potent and Orally Efficacious Proteolysis Targeting Chimera (PROTAC) Degrader of Androgen Receptor for the Treatment of Advanced Prostate Cancer” (J Med Chem, 2023).

One series concerns Mus musculus. The experiment in a line: In vivo induction of androgen receptor degradation in human VCaP cells xenografted in CB17 SCID mouse assessed as reduction in KLK3 mRNA level at 12.5 mg/kg, po measured after 6 to 24 hrs by qRT-PCR analysis. Type of series: functional, organism-based. The note with it: time 6-24 hrs.
A short description of series [1]: Metabolic stability in dog plasma assessed as half life at 1 uM measured upto 120 mins by LC-MS/MS analysis. Type of series: ADME, cell-free, Canis lupus familiaris. The note with it: 2 h. In short, it runs like this:
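Compound at 1 μM final in pre-warmed plasma of each species, 37 °C for up to 2 h. ACN/IS quench at 0, 5, 15, 30, 60 and 120 min; LC/MS. Procaine as reference (benfluorex for rat). t1/2 = 0.693/slope of ln(fraction remaining) versus time.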

The nature of series [2]: AUC(0 to t) in ICR mouse at 2 mg/kg, iv measured upto 24 hrs by LC-MS/MS analysis. In kind it is ADME, organism-based. The arrangement: time < 24 hrs, dose 2 mg/kg, route iv. As to conditions: in vivo. In short, it runs like this:
(§1)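 Male ICR mice (2 mg/kg), male SD rats (1 mg/kg) or male Beagle dogs (1 mg/kg) given a single intravenous dose in 10% PEG400 + 90% PBS adjusted to pH 8.0 with NaOH.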

The target in series [3] is T1, Androgen receptor (Homo sapiens) (UniProt P10275).
T1 sequence (whole entry): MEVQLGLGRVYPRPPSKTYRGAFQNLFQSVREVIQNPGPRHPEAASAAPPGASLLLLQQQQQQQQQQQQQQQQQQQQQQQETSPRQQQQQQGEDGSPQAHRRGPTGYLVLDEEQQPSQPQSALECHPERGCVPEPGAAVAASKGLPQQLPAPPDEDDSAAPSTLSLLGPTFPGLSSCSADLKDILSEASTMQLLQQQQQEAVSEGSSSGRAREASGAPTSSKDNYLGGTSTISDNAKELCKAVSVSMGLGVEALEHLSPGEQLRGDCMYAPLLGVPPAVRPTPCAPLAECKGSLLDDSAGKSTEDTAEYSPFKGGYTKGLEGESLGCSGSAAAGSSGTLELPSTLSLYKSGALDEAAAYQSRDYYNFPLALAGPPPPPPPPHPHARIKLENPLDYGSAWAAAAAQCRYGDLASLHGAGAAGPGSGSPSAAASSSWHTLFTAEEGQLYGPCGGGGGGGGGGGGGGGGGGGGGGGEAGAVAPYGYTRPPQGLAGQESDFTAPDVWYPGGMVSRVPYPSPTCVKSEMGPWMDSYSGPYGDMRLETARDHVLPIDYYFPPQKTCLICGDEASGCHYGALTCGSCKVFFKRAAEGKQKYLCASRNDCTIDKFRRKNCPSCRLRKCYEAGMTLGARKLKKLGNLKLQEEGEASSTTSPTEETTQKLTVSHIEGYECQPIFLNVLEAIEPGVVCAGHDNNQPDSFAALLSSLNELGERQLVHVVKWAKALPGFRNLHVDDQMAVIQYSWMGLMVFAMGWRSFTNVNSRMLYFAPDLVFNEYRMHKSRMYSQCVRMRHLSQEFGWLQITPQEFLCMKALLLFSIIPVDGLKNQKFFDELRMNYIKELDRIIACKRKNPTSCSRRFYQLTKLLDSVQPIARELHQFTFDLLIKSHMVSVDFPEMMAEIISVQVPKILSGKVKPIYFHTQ
In words: Induction of androgen receptor degradation in human VCaP cells at 0.1 uM after 24 hrs by Western blotting analysis relative to control. In kind it is cell-based. In short, it runs like this:
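VCaP cells treated for 24 h at 10, 100 or 1000 nM. AR protein measured by Western blotting.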

The test system of series [4] is VCaP. The experiment in a line: Induction of androgen receptor degradation in human VCaP cells at 100 nM pretreated with MLN4924 for 2 hrs followed by compound addition and 3 hrs by Western blot analysis. Type of series: functional, cell-based. The note with it: time 5.0 hrs. The essentials:
(§2)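 LNCaP or VCaP cells pretreated 2 h with DMSO, ARi-12 (10 μM), thalidomide (10 μM), MG-132 (3 μM) or MLN4924 (0.5 μM), then given degrader at 100 nM for 3 h. AR measured by Western blot with GAPDH as loading control.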

Series [5] can be described thus: Half life in Sprague-Dawley rat at 1 mg/kg, iv measured upto 24 hrs by LC-MS/MS analysis. In kind it is ADME, organism-based. As to conditions: in vivo. The essentials:
as §1

The nature of series [6]: Plasma protein binding in mouse at 1 uM after 5 hrs by equilibrium dialysis based LC-MS/MS analysis. Type of series: ADME, cell-free. In short, it runs like this:
(§3)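 Equilibrium dialysis of pooled plasma of each species spiked at 1 μM against 0.1 M sodium phosphate, pH 7.4. 5 h at 37 °C with shaking at 60 rpm. Both sides matrix-matched, ACN/IS quench, LC/MS. % bound = 100 − (buffer/plasma peak-area ratio × 100); recovery also calculated. Warfarin as reference.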

The test system of series [7] is VCaP. The experiment in a line: Antitumor activity against human VCaP cells xenografted in CB17 SCID mouse assessed as tumor growth inhibition at 3.75 mg/kg, po administered for 21 days. In kind it is functional. As to conditions: 504 h, time 21 day, read-out: TGI. The essentials:
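SCID mice bearing VCaP xenografts dosed by oral gavage once daily for 21 days at 3.75, 7.5, 12.5 or 25 mg/kg. Tumour growth inhibition calculated against vehicle-treated mice at the end of treatment; body weight monitored.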

Another series has as its target Cytochrome P450 3A4 (Homo sapiens, UniProt P08684). The experiment in a line: Inhibition of CYP3A4 in human liver microsomes using […] as substrate preincubated for 5 mins followed by NADPH addition and measured after 5 mins by LC/MS analysis. Type of series: ADME, Microsome.
The nature of series [8]: Downregulation of KLK3 gene expression in human LNCaP cells at 0.3 nM incubated for 24 hrs by qRT-PCR analysis. Type of series: functional. In short, it runs like this: (§4)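 LNCaP cells (RPMI 1640) or VCaP cells (DMEM Glutamax), both with 10% FBS, treated for 24 h. KLK3 mRNA measured by qRT-PCR and calculated by the comparative CT method against GAPDH and vehicle.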
The nature of series [9]: Drug concentration in CB17 SCID mouse plasma xenografted with human VCaP cells at 12.5 mg/kg, po measured after 6 hrs by LC-MS/MS analysis. In kind it is ADME, organism-based. The essentials: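 SCID mice bearing one VCaP tumour each given a single oral 12.5 mg/kg dose in 100% PEG200. Plasma and tumour tissue collected at 6 and 24 h, 3 mice per time point. Values are mean ± SD.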

Series [10] has as its system VCaP. The experiment in a line: Antitumor activity against human VCaP cells xenografted in CB17 SCID mouse assessed as tumor growth inhibition at 15 mg/kg, po administered for 21 days. In kind it is functional. As to conditions: 504 h, time 21 day, read-out: TGI.
Series [11] deals with LNCaP. In words: Induction of androgen receptor degradation in human LNCaP cells at 100 nM pretreated with MLN4924 for 2 hrs followed by compound addition and 3 hrs by Western blot analysis. Type of series: functional, cell-based. The note with it: time 5.0 hrs. The essentials: as §2
Series [12] in a line: Plasma protein binding in monkey at 1 uM after 5 hrs by equilibrium dialysis based LC-MS/MS analysis. In kind it is ADME, cell-free, Macaca mulatta. As to conditions: rhesus monkey. The essentials:
as §3

Series [13] deals with VCaP. In words: Induction of androgen receptor degradation in human VCaP cells at 100 nM pretreated with thalidomide for 2 hrs followed by compound addition and 3 hrs by Western blot analysis. The note with it: time 5.0 hrs. In kind it is functional, cell-based. The essentials: as §2
In series [14] the test system is LNCaP. In words: Downregulation of KLK3 gene expression in human LNCaP cells incubated for 24 hrs by qRT-PCR analysis. In kind it is functional, cell-based. As to conditions: dose 0.03-30 nM. In short, it runs like this: as §4

SMILES strings stand for the structures. Active and inactive are the calls of the source. No cut-off for these calls is given here.

Cytochrome P450 3A4, sequence (P08684 whole entry): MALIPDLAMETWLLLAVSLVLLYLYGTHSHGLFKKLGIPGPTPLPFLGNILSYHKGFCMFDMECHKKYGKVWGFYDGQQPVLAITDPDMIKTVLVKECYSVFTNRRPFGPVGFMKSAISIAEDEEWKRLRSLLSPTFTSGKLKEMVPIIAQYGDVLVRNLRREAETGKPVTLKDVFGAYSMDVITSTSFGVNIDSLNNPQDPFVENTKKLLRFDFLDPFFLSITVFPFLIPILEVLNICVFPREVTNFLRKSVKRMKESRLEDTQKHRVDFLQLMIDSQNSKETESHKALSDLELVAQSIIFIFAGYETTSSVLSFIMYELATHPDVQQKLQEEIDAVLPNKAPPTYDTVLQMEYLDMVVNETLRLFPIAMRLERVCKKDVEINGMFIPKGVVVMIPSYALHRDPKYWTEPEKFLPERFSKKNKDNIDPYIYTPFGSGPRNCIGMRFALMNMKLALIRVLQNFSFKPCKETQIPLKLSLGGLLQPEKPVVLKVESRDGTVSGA

Consider `C[C@H]1CC2(CCN(c3ccc(C(=O)N4CCN(C5CN(c6ccc7c(c6)C(=O)N(C6CCC(=O)NC6=O)C7=O)C5)CC4)cc3)CC2)CN1c1ccc(C#N)c(Cl)c1` (stereo partly specified), for which the outcome in the series with Mus musculus was Active. In addition, the figures for the t1/2 in [1] and in series [5] were greater than 2 h and 2.1 h, respectively. Moreover, the AUCt in series [2] came out at 8850 ng·h/mL. Also, the Activity in [3] was greater than 95%; in [8] it was 53%; with LNCaP [14], “Dose-Dependent Effect”. Further, the outcome with VCaP [4], with LNCaP [11] and in the series with VCaP [13] was inactive. The PPB in series [6] and in series [12] was 99.2% in each case. Moreover, in the series on VCaP [7], the inhibition in vivo at 3.75 mg/kg worked out at 44%. Also, on Cytochrome P450 3A4, the IC50 was greater than 10 µM. Besides, in [9], the concentration at 6 h was 985 ng/mL. Also, the inhibition in vivo at 15 mg/kg in the series on VCaP [10] was 61%.
